Reference: ChEMBL document CHEMBL1131053, “Design, synthesis, and pharmacological evaluation of conformationally constrained analogues of N,N'-diaryl- and N-aryl-N-aralkylguanidines as potent inhibitors of neuronal Na+ channels” (J Med Chem, 1998)

Key:
[1] = In vitro inhibition of Calcium flux into brain synaptosomes; format: functional, subcellular, Rattus norvegicus
Procedure, shortened: (§1)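 45Ca2+ influx into brain synaptosomes depolarized by elevated K+, adapted from Nachsen and Blaustein. The rapid uptake component is measured, attributed to presynaptic neuronal (likely P-type) Ca2+ channels. Means of at least three determinations ± SEM unless otherwise indicated.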

[2] = target: T1, Sodium channel protein type 2 subunit alpha (Rattus norvegicus, UniProt P04775); test: (§2) In vitro inhibition of [14C]- guanidinium influx in Chinese hamster ovary (CHO) cells expressing rat brain sodium channel type IIA (CNaIIA-1); format: cell-based
T1 sequence (P04775 whole entry): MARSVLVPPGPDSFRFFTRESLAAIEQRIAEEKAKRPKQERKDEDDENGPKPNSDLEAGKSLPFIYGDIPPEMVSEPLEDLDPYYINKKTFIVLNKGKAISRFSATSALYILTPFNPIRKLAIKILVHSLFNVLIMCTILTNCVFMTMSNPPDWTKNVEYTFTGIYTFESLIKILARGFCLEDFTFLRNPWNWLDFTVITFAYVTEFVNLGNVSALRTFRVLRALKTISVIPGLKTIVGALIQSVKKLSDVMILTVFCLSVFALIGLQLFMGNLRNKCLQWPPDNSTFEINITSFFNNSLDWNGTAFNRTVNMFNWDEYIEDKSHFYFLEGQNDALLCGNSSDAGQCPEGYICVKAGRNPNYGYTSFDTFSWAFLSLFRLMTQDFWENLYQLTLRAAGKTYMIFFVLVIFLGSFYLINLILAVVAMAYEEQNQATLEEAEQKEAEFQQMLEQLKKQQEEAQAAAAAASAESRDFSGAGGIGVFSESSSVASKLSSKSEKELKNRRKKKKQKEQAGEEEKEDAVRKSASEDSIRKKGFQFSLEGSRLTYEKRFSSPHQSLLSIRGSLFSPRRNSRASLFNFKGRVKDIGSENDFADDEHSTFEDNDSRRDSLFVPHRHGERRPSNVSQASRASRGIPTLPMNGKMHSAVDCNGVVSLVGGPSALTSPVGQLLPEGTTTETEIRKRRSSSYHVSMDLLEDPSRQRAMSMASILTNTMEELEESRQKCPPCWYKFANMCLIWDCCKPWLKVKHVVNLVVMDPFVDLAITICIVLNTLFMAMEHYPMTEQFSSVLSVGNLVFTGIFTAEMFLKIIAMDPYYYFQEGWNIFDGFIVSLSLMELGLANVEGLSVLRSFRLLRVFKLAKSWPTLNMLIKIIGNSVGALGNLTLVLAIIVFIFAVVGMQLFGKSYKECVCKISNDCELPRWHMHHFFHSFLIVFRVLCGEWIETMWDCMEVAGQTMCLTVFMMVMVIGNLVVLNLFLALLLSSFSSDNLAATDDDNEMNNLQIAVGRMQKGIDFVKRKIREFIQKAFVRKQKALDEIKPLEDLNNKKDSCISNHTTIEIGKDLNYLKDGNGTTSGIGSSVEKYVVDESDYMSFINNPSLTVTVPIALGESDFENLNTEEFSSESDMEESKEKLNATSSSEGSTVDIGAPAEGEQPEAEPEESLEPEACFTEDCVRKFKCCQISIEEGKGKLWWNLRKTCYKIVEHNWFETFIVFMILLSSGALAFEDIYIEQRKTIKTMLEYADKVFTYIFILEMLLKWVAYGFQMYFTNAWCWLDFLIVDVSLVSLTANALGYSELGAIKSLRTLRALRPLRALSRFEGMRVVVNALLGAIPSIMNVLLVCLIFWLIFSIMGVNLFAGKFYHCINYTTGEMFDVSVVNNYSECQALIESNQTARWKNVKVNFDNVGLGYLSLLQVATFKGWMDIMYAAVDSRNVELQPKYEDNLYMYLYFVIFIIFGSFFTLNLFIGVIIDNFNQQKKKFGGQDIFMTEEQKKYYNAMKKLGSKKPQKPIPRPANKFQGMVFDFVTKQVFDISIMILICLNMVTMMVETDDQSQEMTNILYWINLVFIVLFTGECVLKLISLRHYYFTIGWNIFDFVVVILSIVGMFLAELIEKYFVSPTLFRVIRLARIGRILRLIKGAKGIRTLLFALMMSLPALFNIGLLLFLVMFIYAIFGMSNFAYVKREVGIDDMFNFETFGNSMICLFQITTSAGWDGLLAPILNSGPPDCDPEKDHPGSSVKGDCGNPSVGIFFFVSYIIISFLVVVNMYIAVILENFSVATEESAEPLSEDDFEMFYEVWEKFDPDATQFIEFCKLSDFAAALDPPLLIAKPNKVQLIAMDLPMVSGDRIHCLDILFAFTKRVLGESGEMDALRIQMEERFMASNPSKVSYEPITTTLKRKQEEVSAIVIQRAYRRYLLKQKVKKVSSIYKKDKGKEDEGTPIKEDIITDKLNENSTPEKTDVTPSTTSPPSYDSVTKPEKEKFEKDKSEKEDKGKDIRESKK

Glutamate NMDA receptor = test: Displacement of [3H]-MK-801 binding to N-methyl-D-aspartate glutamate receptor of rat brain membranes; format: cell membranes, Membrane
Procedure, shortened: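 Rat brain membrane suspension; inhibition of [3H]MK-801 binding at the NMDA receptor ion-channel site. IC50 taken from displacement curves, Ki reported. Means of at least three separate determinations ± SEM.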

Mus musculus [3] = test: Percent inhibition of convulsions in audiogenic DBA/2 mice at dose 20 mg/kg; format: functional
Procedure, shortened: (§3)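 Audiogenic DBA/2 mice of either sex, 6.5–12 g, 20–23 days old. Drug or vehicle (0.3 M mannitol, 10 mL/kg) given ip 30 min before a 12 kHz, 120 dB pure tone for 45 s or until respiratory arrest. % inhibition = (MRS control − MRS treatment)/MRS control × 100.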

Mus musculus [4] = test: Percent inhibition of convulsions in audiogenic DBA/2 mice at dose 10 mg/kg; format: functional; procedure, shortened: as §3
[5] = target: T1, Sodium channel protein type 2 subunit alpha; test: as §2; format: functional, cell-based
[6] = In vitro inhibition of Calcium flux into brain synaptosomes (Values are means of at least three separate determinations); format: functional, subcellular, Rattus norvegicus; procedure, shortened: as §1
Mus musculus [7] = test: Percent inhibition of convulsions in audiogenic DBA/2 mice at dose 4 mg/kg; format: functional; procedure, shortened: as §3
Mus musculus [8] = test: Percent inhibition of convulsions in audiogenic DBA/2 mice at dose 2 mg/kg; format: functional; procedure, shortened: as §3

## CCC(C)c1ccc(N(Cc2ccc(C(C)(C)C)cc2)C(=N)N)cc1 (configuration not stated)
[1]
  IC50: 2.4 µM
[2]
  IC50: 0.62 µM
Glutamate NMDA receptor
  Ki: 3.69 µM
Mus musculus [3]
  inhibition in vivo at 20 mg/kg: 81%
Mus musculus [4]
  inhibition in vivo at 10 mg/kg: 44%

## c1ccc(NC2=NCCN2c2ccccc2)cc1
[2]
  IC50: > 25 µM

## COc1ccc(/N=C(\N)Nc2ccc3c4c(cccc24)CC3)c2ccccc12
Glutamate NMDA receptor
  Ki: 2.49 µM
[5]
  IC50: 1.64 µM
Mus musculus [3]
  inhibition in vivo at 20 mg/kg: 21%
[6]
  IC50: 2.7 µM

## CCC(C)c1ccc(NC(=N)Nc2ccc(C(C)CC)cc2)cc1 (configuration not stated)
Glutamate NMDA receptor
  Ki: 4.33 µM
Mus musculus [3]
  inhibition in vivo at 20 mg/kg: 69%

## NC1=NCC(c2ccccc2)N1c1ccccc1 (configuration not stated)
[2]
  IC50: > 24 µM

## NC1=Nc2ccccc2CN1c1ccccc1
[2]
  IC50: 9.95 µM

## CCC(C)c1ccc(N2CCN(c3ccc(C(C)CC)cc3)C2=N)cc1 (configuration not stated)
Glutamate NMDA receptor
  Ki: 13.5 µM
[5]
  IC50: 0.06 µM
Mus musculus [3]
  inhibition in vivo at 20 mg/kg: 58%

## N=C(N)N(Cc1ccccc1)c1ccccc1
[2]
  IC50: 53 µM

## CCC(C)c1ccc(N2CCCN(c3ccc(C(C)CC)cc3)C2=N)cc1 (configuration not stated)
Mus musculus [7]
  inhibition in vivo at 4 mg/kg: 75%
Mus musculus [8]
  inhibition in vivo at 2 mg/kg: 41%
Glutamate NMDA receptor
  Ki: 35.1 µM
[5]
  IC50: 0.06 µM
Mus musculus [4]
  inhibition in vivo at 10 mg/kg: 84%
[6]
  IC50: 0.39 µM

## CC(C)c1ccc2c(c1)CCC(c1ccc(C(C)(C)C)cc1)N2C(=N)N (configuration not stated)
Glutamate NMDA receptor
  Ki: 3.84 µM
[5]
  IC50: 0.46 µM
Mus musculus [3]
  inhibition in vivo at 20 mg/kg: 80%
Mus musculus [4]
  inhibition in vivo at 10 mg/kg: 22%
[6]
  IC50: 0.9 µM

## N=C1N(c2ccccc2)CCCN1c1ccccc1
[2]
  IC50: > 25 µM

## N/C1=N/c2ccc(cc2)OCCCCCOc2ccc(cc2)N1
[2]
  IC50: 2.9 µM

## CCOc1ccc(NC(=N)Nc2ccc(OCC)cc2)cc1
[2]
  IC50: 3.28 µM

## CCC(C)c1ccc(N(C)C(=N)N(C)c2ccc(C(C)CC)cc2)cc1 (configuration not stated)
Glutamate NMDA receptor
  Ki: 3.34 µM
[5]
  IC50: 1 µM
Mus musculus [3]
  inhibition in vivo at 20 mg/kg: 43%
[6]
  IC50: 2.5 µM

## N=C(N)N1Cc2ccccc2CCc2ccccc21
[2]
  IC50: 38 µM

## N=C(N)N1c2ccccc2CCC1c1ccccc1 (configuration not stated)
[2]
  IC50: 17.5 µM

## CCC(C)c1ccc(N2C(N)=NCC2c2ccc(C(C)C)cc2)cc1 (configuration not stated)
[1]
  IC50: 3.5 µM
[2]
  IC50: 1.8 µM
Glutamate NMDA receptor
  Ki: 4.41 µM
Mus musculus [3]
  inhibition in vivo at 20 mg/kg: 2%

## N=C1N(c2ccccc2)CCN1c1ccccc1
[2]
  IC50: 14.7 µM

## N=C(Nc1ccccc1)Nc1ccccc1
[5]
  IC50: > 14 µM

## Nc1nnc(-c2cccc(Cl)c2Cl)c(N)n1 [LAMOTRIGINE]
Mus musculus [4]
  inhibition in vivo at 10 mg/kg: 71%

## CN(c1nc2ccccc2s1)C1CCN(C[C@H](O)COc2ccc(F)c(F)c2)CC1 [LUBELUZOLE]
[2]
  IC50: 0.26 µM
Mus musculus [3]
  inhibition in vivo at 20 mg/kg: 66%
